This is an account of results in ChEMBL document CHEMBL3627607, “A Novel Pyrazolopyridine with in Vivo Activity in Plasmodium berghei- and Plasmodium falciparum-Infected Mouse Models from Structure-Activity Relationship Studies around the Core of Recently Identified Antimalarial Imidazopyridazines” (J Med Chem, 2015).

Data set [1] concerns Blood. In words: Drug metabolism in rat blood assessed as metabolite formation from sulfone oxidation on pyridine core and phenyl ring at 20 mg/kg, po and 5 mg/kg, iv by LC-MS/MS analysis. The class given is ADME, organism-based. To be noted: in vivo. Put shortly: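 Metabolites identified by LC-ESI-MS/MS in blood samples from the rat PK study (oral and intravenous dosing).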

Data set [2] can be described thus: Drug level in mouse blood at 50 mg/kg, po after 1 hr. The class given is ADME, organism-based. The settings on record: read-out: Drug uptake. Put shortly:
(§1)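 Snapshot whole-blood levels of parent and its sulfone metabolite at 1, 4 and 24 h after the first 50 mg/kg oral dose. Samples came from the P. berghei-infected efficacy mice, dosed in HPMC suspension vehicle.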

For data set [3], the system named is Blood. In words: Drug metabolism in mouse assessed as 5-(3-(Cyclopropylsulfonyl)phenyl)-3-(4-(methylsulfonyl)-phenyl)pyrazolo[1,5-a]pyridine level in blood at 50 mg/kg, po after 24 hrs. The class given is ADME, organism-based. The settings on record: in vivo. Put shortly: as §1
Data set [4] can be described thus: AUC (0 to 23 hrs) in Plasmodium falciparum 3D7 infected in non-myelodepleted NOD-SCID IL2Rgammanull mouse engrafted with human erythrocytes at 30 mg/kg, po. The class given is ADME, organism-based. More on the design: dose 30 mg/kg, time < 23 hr, route oral. The settings on record: in vivo. The method in brief: (§2)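 Engrafted NSG (scid IL2Rgc null) mice infected with P. falciparum were given one oral dose per day for four days. Blood was sampled to measure parent and its sulfone metabolite.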

For the next data set, the system named is Plasmodium berghei. In words: Antiplasmodial activity against Plasmodium berghei ANKA expressing GFP infected in mouse assessed as means survival days at 10 mg/kg, po qd for 4 days. The class given is functional. Put shortly: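 Mice (n = 3) infected with GFP-transfected P. berghei ANKA. Compounds dissolved or suspended in HPMC vehicle (0.5% w/v hydroxypropylmethylcellulose, 0.5% v/v benzyl alcohol, 0.4% v/v Tween 80, 0.9% w/v NaCl in water). Dosed orally 4, 24, 48 and 72 h after infection. Parasitemia read by flow cytometry (detection limit 0.1%). Survival recorded as mean survival time in days.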

A short description of data set [5]: Selectivity index, ratio of IC50 for African green monkey VERO cells to IC50 for multidrug resistant Plasmodium falciparum K1. The class given is toxicity, cell-based. To be noted: read-out: Ratio IC50.
Data set [6] is described as follows: Tmax in Plasmodium falciparum 3D7 infected in non-myelodepleted NOD-SCID IL2Rgammanull mouse engrafted with human erythrocytes at 30 mg/kg, po. The class given is ADME, organism-based. To be noted: in vivo. Put shortly:
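Humanized NSG mice infected with P. falciparum received one oral dose per day for 4 consecutive days. Blood was sampled for exposure, with levels of both parent and its main active metabolite measured. Tmax was taken from the blood concentration–time profile after oral dosing.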

The next data set concerns Plasmodium falciparum. The data set is described as follows: Antiplasmodial activity against Plasmodium falciparum 3D7 infected in po dosed non-myelodepleted NOD-SCID IL2Rgammanull mouse engrafted with human erythrocytes assessed as reduction of parasitemia level administered qd for 4 days. The settings on record: 3D7, po, 96 h. The class given is functional. The method in brief: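 P. falciparum-infected engrafted NSG mice were dosed orally once daily for four consecutive days. Blood parasitemia was monitored, and a 90% effective dose was derived along with the blood exposure at that dose.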

Data set [7] can be described thus: Selectivity index, ratio of IC50 for CHO cells to IC50 for multidrug resistant Plasmodium falciparum K1. The class given is toxicity, cell-based. The settings on record: hamster, read-out: Ratio IC50.
Data set [8] in a line: Cmax in Plasmodium falciparum 3D7 infected in non-myelodepleted NOD-SCID IL2Rgammanull mouse engrafted with human erythrocytes at 10 mg/kg, po. The class given is ADME, organism-based. More on the design: dose 10 mg/kg, route oral. The settings on record: in vivo. Put shortly:
as §2

Data set [9] in a line: Drug level in mouse blood at 50 mg/kg, po after 4 hrs. The class given is ADME, organism-based. To be noted: read-out: Drug uptake. Put shortly: as §1
Data set [10] in a line: AUC (0 to 8 hrs) in Plasmodium falciparum 3D7 infected in non-myelodepleted NOD-SCID IL2Rgammanull mouse engrafted with human erythrocytes at 10 mg/kg, po. The class given is ADME, organism-based. Set-up: time < 8 hr, dose 10 mg/kg, route oral. The settings on record: in vivo. The method in brief: as §2
The nature of data set [11]: Cmax in Plasmodium falciparum 3D7 infected in non-myelodepleted NOD-SCID IL2Rgammanull mouse engrafted with human erythrocytes at 0.5 mg/kg, po. The class given is ADME, organism-based. More on the design: dose 0.5 mg/kg, route oral. The settings on record: in vivo. The method in brief: as §2
Data set [12] concerns Blood. The data set is described as follows: Drug metabolism in mouse assessed as 5-(3-(Cyclopropylsulfonyl)phenyl)-3-(4-(methylsulfonyl)-phenyl)pyrazolo[1,5-a]pyridine level in blood at 50 mg/kg, po after 4 hrs. The class given is ADME, organism-based. To be noted: in vivo. Put shortly:
as §1

Molecules are shown by their SMILES. Some results are limits rather than exact numbers.

For the compound `C[S+]([O-])c1ccc(-c2cnn3ccc(-c4cccc(S(=O)(=O)C5CC5)c4)cc23)cc1` (centres undefined), the Drug metabolism entry with Blood [1] was “metabolite_detected”; with Blood [3] it was 3.1 µM; in the data set with Blood [12], 10.3 µM. In addition, the concentration at 1 h in [2] stood at 2960 nM. The AUC(0-t) (in general, the area under the concentration-time curve up to a stated or last time point) at 23 h in data set [4] worked out at 1240 ng·h/mL. The MSD with Plasmodium berghei is 8 days. Further, the selectivity ratio in data set [5] and in [7] was above 1000 in each case. For the same compound, in [6], the Tmax (as a rule, the time from dosing to the highest level) amounted to 6 h. In addition, in the data set with Plasmodium falciparum, the ED90 was 0.5 mg/kg. The values for the Cmax in [8] and in [11] were 50 ng/mL and 4 ng/mL, respectively. Further, the concentration at 4 h in [9] turned out to be 1780 nM. Moreover, the AUC(0-t) at 8 h in data set [10] came to 293 ng·h/mL.
